The test system of data set [1] is Saccharomyces cerevisiae. The experiment in a line: Growth inhibition of GTT2-deficient Saccharomyces cerevisiae YLL060C mutant at 20 ug/disc after 24 to 48 hrs by agar diffusion assay. It counts as functional. To be noted: read-out: DIZ. The procedure, abridged:
(§1)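 S. cerevisiae deletion mutants or wild type grown on YPD, seeded into liquid agar medium at an optical density of 0.1. 6 mm paper discs soaked with methanolic compound solution were placed on the plates and incubated at 30 °C. Growth was checked after 1 and 2 days, and the inhibition zone diameter was recorded in mm.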
(In general: A growth-free zone around the sample is the usual read-out of agar diffusion tests.)

Data set [2] deals with HUVEC. Put plainly: Induction of oxidative stress in human HUVEC cells assessed as increase in hydrogen peroxide free radical production after 1 hr by DCF-based fluorescence spectrophotometric analysis. Format: cell-based. The procedure, abridged:
(§2)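 Cells were seeded at 10^5 per well and given graded compound concentrations for 1 h. They were then loaded with DHE or DCF probe for 30 min in the dark. Fluorescence was read immediately: DHE ex 540/em 600 nm; DCF ex 485/em 528 nm. Results were expressed as arbitrary units per 10^5 cells.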

Data set [3] deals with A-431. Put plainly: Induction of oxidative stress in human A431 cells assessed as increase in superoxide free radical production after 1 hr by DHE-based by fluorescence spectrophotometric analysis. It counts as functional, cell-based. The gist of the method:
as §2

The subject of data set [4] is Saccharomyces cerevisiae. Put plainly: Growth inhibition of UFD2-deficient Saccharomyces cerevisiae YDL190C mutant at 20 ug/disc after 24 to 48 hrs by agar diffusion assay. It counts as functional. Particulars: read-out: DIZ. The procedure, abridged:
as §1

Data set [5] has as its system MCF7. Put plainly: Cytotoxicity against human MCF7 cells after 24 hrs by MTT assay. Format: functional, cell-based. Particulars: MCF7, 24 h. The gist of the method:
(§3)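 MTT assay. Cells were seeded at 50,000 cells/mL in medium with 10% fetal calf serum and grown for two days at 37 °C, 10% CO2. Serial dilutions of compound were then added for 24 h. MTT was added (final 0.5 mg/mL) for 2 h, and the formazan was pelleted, washed, dissolved in isopropanol with 0.4% HCl and read at 590 nm. IC50 is the concentration giving 50% of untreated-control absorbance, taken from dose-response curves; mean of two parallel experiments.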
(In general: Tetrazolium assays rely on reduction of a dye to a coloured formazan, in cell work by metabolically active cells.)

Data set [6] relates to Saccharomyces cerevisiae. Put plainly: Growth inhibition of SOD1-deficient Saccharomyces cerevisiae YJR104C mutant at 20 ug/disc after 24 to 48 hrs by agar diffusion assay. To be noted: read-out: DIZ. Format: functional. The gist of the method: as §1
In data set [7] the test system is Saccharomyces cerevisiae. Put plainly: Growth inhibition of wild type Saccharomyces cerevisiae BY4741 at 20 ug/disc after 24 to 48 hrs by agar diffusion assay. It counts as functional. To be noted: read-out: DIZ. The procedure, abridged: as §1
In data set [8] the test system is Saccharomyces cerevisiae. The experiment in a line: Growth inhibition of RCK1-deficient Saccharomyces cerevisiae YGL158W mutant at 20 ug/disc after 24 to 48 hrs by agar diffusion assay. To be noted: read-out: DIZ. Format: functional. The procedure, abridged: as §1
Data set [9] concerns HUVEC. The experiment in a line: Cytotoxicity against human HUVEC cells after 24 hrs by MTT assay. Format: cell-based. The gist of the method:
as §3

The subject of data set [10] is Saccharomyces cerevisiae. Put plainly: Growth inhibition of COX17-deficient Saccharomyces cerevisiae YLL009C mutant at 20 ug/disc after 24 to 48 hrs by agar diffusion assay. To be noted: read-out: DIZ. It counts as functional. The procedure, abridged:
as §1

The subject of data set [11] is Saccharomyces cerevisiae. The experiment in a line: Growth inhibition of SOD2-deficient Saccharomyces cerevisiae YHR008C mutant at 20 ug/disc 24 to 48 hrs by agar diffusion assay. It counts as functional. To be noted: read-out: DIZ. The gist of the method: as §1
The test system of data set [12] is Saccharomyces cerevisiae. The experiment in a line: Growth inhibition of WSC4-deficient Saccharomyces cerevisiae YHL028W mutant at 20 ug/disc 24 to 48 hrs by agar diffusion assay. It counts as functional. Particulars: read-out: DIZ. The procedure, abridged: as §1
For data set [13], the system named is Saccharomyces cerevisiae. The experiment in a line: Growth inhibition of GSH2-deficient Saccharomyces cerevisiae YOL049W mutant at 20 ug/disc after 24 to 48 hrs by agar diffusion assay. Format: functional. To be noted: read-out: DIZ. The gist of the method:
as §1

A short description of data set [14]: Cytotoxicity against human PHF cells after 24 hrs by MTT assay. Format: cell-based. The procedure, abridged: as §3
Data set [15] deals with HUVEC. The experiment in a line: Induction of oxidative stress in human HUVEC cells assessed as increase in superoxide free radical production after 1 hr by DHE-based by fluorescence spectrophotometric analysis. It counts as cell-based. The gist of the method:
as §2

Data set [16] relates to Saccharomyces cerevisiae. Put plainly: Growth inhibition of PST2-deficient Saccharomyces cerevisiae YDR032C mutant at 20 ug/disc 24 to 48 hrs by agar diffusion assay. To be noted: read-out: DIZ. It counts as functional. The gist of the method: as §1
The test system of data set [17] is Saccharomyces cerevisiae. Put plainly: Growth inhibition of POS5-deficient Saccharomyces cerevisiae YPL188W mutant at 20 ug/disc after 24 to 48 hrs by agar diffusion assay. It counts as functional. To be noted: read-out: DIZ. The procedure, abridged: as §1
For data set [18], the system named is A-431. Put plainly: Cytotoxicity against human A431 cells after 24 hrs by MTT assay. Format: functional, cell-based. To be noted: A-431, 24 h. The gist of the method: as §3
Data set [19] deals with A498. The experiment in a line: Cytotoxicity against human A498 cells after 24 hrs by MTT assay. It counts as functional, cell-based. To be noted: A498, 24 h. The gist of the method:
as §3

The subject of data set [20] is A-431. The experiment in a line: Induction of apoptosis in human A431 cells assessed as early apoptotic cells at 13 uM after 12 hrs by FITC-annexin V/PI staining-based flow cytometric analysis (reference value: 0.6%). It counts as functional.
Data set [21] relates to A-431. Put plainly: Induction of apoptosis in human A431 cells assessed as late apoptotic cells at 11 uM after 12 hrs by FITC-annexin V/PI staining-based flow cytometric analysis (reference value: 7.4%). It counts as functional.
In data set [22] the test system is MCF7. The experiment in a line: Induction of Cell cycle arrest in human MCF7 cells assessed as G2/M phase cells at IC50 concentration after 24 hrs by PI-staining based flow cytometric analysis (reference value: 13%). It counts as functional. The gist of the method: (§4)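 MCF-7 cells (10^6) were treated for 24 h, with methanol as the vehicle control. Cells were fixed in cold 70% methanol at 4 °C for one day, washed with PBS, and permeabilized with 0.1% saponin in PBS. They were stained with propidium iodide plus RNase for 30 min. DNA content was read by flow cytometry, giving percentages of cells per cell-cycle phase.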
For orientation: Flow cytometry measures light scatter and fluorescence of single cells or particles in a stream.

For data set [23], the system named is A-431. The experiment in a line: Induction of apoptosis in human A431 cells assessed as early apoptotic cells at 11 uM after 12 hrs by FITC-annexin V/PI staining-based flow cytometric analysis (reference value: 0.6%). It counts as functional.
The test system of data set [24] is A-431. The experiment in a line: Induction of apoptosis in human A431 cells assessed as late apoptotic cells at 8 uM after 12 hrs by FITC-annexin V/PI staining-based flow cytometric analysis (reference value: 7.4%). It counts as functional.
Data set [25] deals with A-431. Put plainly: Induction of apoptosis in human A431 cells assessed as caspase3/7 activation at 2.8 uM after 24 hrs by caspase-Glo assay. Format: functional, cell-based. The gist of the method: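 A-431 cells (20,000/well, 384-well) were incubated with compound for 1, 2, 4, 6, 12 and 24 h in the dark at 37 °C, 5% CO2. Caspase-Glo 3/7 reagent was added for 30 min at room temperature in the dark. Luminescence was then read on a plate luminometer.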

The subject of data set [26] is A-431. The experiment in a line: Induction of apoptosis in human A431 cells assessed as early apoptotic cells at 8 uM after 12 hrs by FITC-annexin V/PI staining-based flow cytometric analysis (reference value: 0.6%). Format: functional.
Data set [27] has as its system A-431. Put plainly: Induction of apoptosis in human A431 cells assessed as late apoptotic cells at 13 uM after 12 hrs by FITC-annexin V/PI staining-based flow cytometric analysis (reference value: 7.4%). Format: functional.
Data set [28] deals with MCF7. The experiment in a line: Induction of Cell cycle arrest in human MCF7 cells assessed as G0/1 phase cells at IC50 concentration after 24 hrs by PI-staining based flow cytometric analysis (reference value: 68%). It counts as functional. The procedure, abridged:
as §4

For data set [29], the system named is MCF7. The experiment in a line: Induction of oxidative stress in human MCF7 cells assessed as decrease in GSH level at 5 uM after 1 hr by DTNB assay relative to control. It counts as functional. Set-up: scale not given: the % may be the effect or the level left. The gist of the method: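 MCF-7 cells (10^6) were treated for 1 h at 37 °C, trypsinized, and washed twice with cold PBS. GSH was extracted with chilled 5% metaphosphoric acid at 4 °C for 2 h, then the lysate was centrifuged. Supernatant was mixed with 0.2 M sodium phosphate pH 8.0 and 0.04 mM DTNB for 10 min at room temperature. Absorbance was read at 412 nm against a reagent blank, and GSH was quantified from a standard curve.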

The test system of data set [30] is MCF7. Put plainly: Induction of Cell cycle arrest in human MCF7 cells assessed as S phase cells at IC50 concentration after 24 hrs by PI-staining based flow cytometric analysis (reference value: 19%). Format: functional. The procedure, abridged:
as §4

The subject of data set [31] is A-431. Put plainly: Induction of apoptosis in human A431 cells after 12 hrs by FITC-annexin V/PI staining-based flow cytometric analysis. Format: functional, cell-based.

pIC50: −log10 of the molar value. Active and inactive are the calls of the source. No cut-off for these calls is given here.

The term pIC50 denotes the negative decadic logarithm of the IC50, by convention in mol/L. Consider `CC1=C(SCCC(=O)OC(CC[Se]c2ccccc2)C(=O)NC(C)(C)C)C(=O)c2ccccc2C1=O` (configuration not stated), for which the zone of inhibition at 20 µg/disc in data set [1] came to 0 mm; in [4], 10 mm; in [6] it was 10 mm; in data set [7], 0 mm; in data set [8], 0 mm; in data set [10] it was 10 mm. For the same compound, the zone of inhibition at 20 µg/disc worked out at 0 mm in data set [11]; 11 mm in data set [12]; 0 mm in [13]; 12 mm in data set [16]; 0 mm in [17]. Also, the Activity entry in data set [2] and in data set [15] was “Non-toxic” throughout. For the same compound, the outcome in data set [3] was Active. For the same compound, the pIC50 in [5] is 4.59; in [9], 4.89; in data set [14], 4.96; in data set [18], less than 4.00; in [19], less than 4.00.
Turning to `CC1=C([Se]CC(OC(=O)CC[Se]c2ccccc2)C(=O)NCCCCCC(=O)OCc2ccccc2)C(=O)c2ccccc2C1=O` (configuration not stated), the zone of inhibition at 20 µg/disc worked out at 25 mm in data set [1]; 15 mm in [4]; 14 mm in data set [6]; 0 mm in [7]; 15 mm in [8]; 15 mm in data set [10]. Moreover, the zone of inhibition at 20 µg/disc in data set [11] was 19 mm; in data set [12], 26 mm; in data set [13], 15 mm; in [16] it was 16 mm; in data set [17], 17 mm. Further, the Activity in data set [20] came to 4.1%; in [21], 13.1%; in data set [22], 6%; in [23], 7.7%; in data set [24], 12.9%; in [26] it was 2.5%. For the same compound, the Activity was 29.3% in data set [27]; 87% in [28]; 62% in data set [29]; 6.8% in data set [30]; “Dose-dependent effect” in data set [31]. Also, the pIC50 in data set [5] is 5.05; in data set [9] it was 5.52; in data set [14] it was 5.22; in data set [18], 5.40; in data set [19], 5.40. Moreover, the result in data set [25] was Active.

(Values after ChEMBL document CHEMBL2177069, “Novel peptidomimetic compounds containing redox active chalcogens and quinones as potential anticancer agents” (Eur J Med Chem, 2012).)
